Reference: ChEMBL document CHEMBL4406803, “A- and D-Ring Structural Modifications of an Androsterone Derivative Inhibiting 17β-Hydroxysteroid Dehydrogenase Type 3: Chemical Synthesis and Structure-Activity Relationships” (J Med Chem, 2019)
Activity calls are given as the source filed them. The calls are words filed in the database; no cut-off is given here.

How the values were obtained:
LAPC4 [1] = assay: Antiproliferative activity against human LAPC4 cells expressing androgen receptor assessed as inhibition of cell proliferation at 0.1 uM supplemented with fresh medium containing compounds every 3 days for 7 days by MTS assay relative to control; type: functional
Outline: (§1)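 Androgen-dependent LAPC-4 cells were seeded at 5,000 per well in IMDM with 5% dextran-coated charcoal-treated FBS and pre-incubated 24 h at 37 °C, 5% CO2. Compounds were added from DMSO stock at 0.1, 0.5 and 1.0 µM, with 0.05% DMSO in controls. Incubation lasted 7 days, with a medium change at day 3. Growth was read by MTS (4 h, 490 nm) as % of untreated control (100%), in triplicate.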

[2] = biological target: T1, 17-beta-hydroxysteroid dehydrogenase type 3 (Homo sapiens, UniProt P37058); assay: Inhibition of 17beta-HSD3 (unknown origin) expressed in human LNCAP cells assessed as reduction in [14C]-testosterone formation from [14C]-4-androstene-3,17-dione measured after 1 hr; type: cell-based
T1 sequence (P37058 whole entry): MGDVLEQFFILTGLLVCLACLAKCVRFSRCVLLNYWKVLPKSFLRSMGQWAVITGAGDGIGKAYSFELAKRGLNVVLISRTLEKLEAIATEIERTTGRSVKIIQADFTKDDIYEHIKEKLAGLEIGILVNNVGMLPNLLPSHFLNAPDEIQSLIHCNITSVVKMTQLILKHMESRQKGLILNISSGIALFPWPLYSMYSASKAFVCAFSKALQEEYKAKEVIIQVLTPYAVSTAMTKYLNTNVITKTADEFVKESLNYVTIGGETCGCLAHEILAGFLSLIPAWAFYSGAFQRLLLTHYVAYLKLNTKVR
Outline: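 Transfected LNCaP[17β-HSD3] cells were incubated 1 h with 15 nM [14C]-4-androstenedione and inhibitor at seven concentrations (0.001–5.0 µM; 0.05% DMSO). [14C]-T formation was measured by TLC and radioimaging. IC50 was obtained by curve fitting, averaging two independent experiments in triplicate.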

[3] = biological target: T2, 17-beta-hydroxysteroid dehydrogenase type 3 (Homo sapiens) (UniProt P37058); assay: Inhibition of 17beta-HSD3 (unknown origin) expressed in human LNCAP cells assessed as reduction in [14C]-testosterone formation from [14C]-4-androstene-3,17-dione at 0.1 uM measured after 1 hr relative to control; type: cell-based
T2 sequence (whole entry): T1 sequence (P37058 whole entry)
Outline: (§2)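 LNCaP cells stably transfected with 17β-HSD3 were plated at 10,000 per well in hygromycin-free medium and grown 2 days. They were then given 15 nM [14C]-4-androstenedione plus inhibitor at 0.1, 0.5 or 1.0 µM (0.05% DMSO final) for 1 h. Steroids were ether-extracted, separated by TLC and quantified by radioimaging. Results are % inhibition of conversion to T.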

PC-3 [4] = assay: Antiproliferative activity against AR-deficient human PC3 cells assessed as reduction in cell proliferation at 0.5 uM measured after 3 days by MTS assay relative to control; type: functional; design: scale not given: the % may be the effect or the level left
Outline: (§3)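 Androgen-independent PC-3 cells were plated at 3,000 per well in triplicate in RPMI-1640 with 10% FBS. Compounds were added at 0.1, 0.5 and 1.0 µM from DMSO stock, with 0.05% DMSO in controls, and incubated 3 days. Growth was read by MTS (4 h, 490 nm) and expressed as % of non-treated control (100%).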

LAPC4 [5] = assay: Antiproliferative activity against human LAPC4 cells expressing androgen receptor assessed as inhibition of cell proliferation at 1 uM supplemented with fresh medium containing compounds every 3 days for 7 days by MTS assay relative to control; type: functional; outline: as §1
[6] = Stability of the compound in human liver S9 fraction at 10 uM measured after 1 hr by NADPH by HPLC-MS analysis; type: ADME, subcellular; details: s9, 1 h
Outline: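 Substrate (10 µM) was incubated 1 h at 37 °C with 40 µg human liver S9 fraction in 50 mM Tris with 10 mM MgCl2, with or without 10 mM NADPH. The reaction was stopped with MeOH. Remaining parent was measured by HPLC-MS (UV 190 nm) as the AUC ratio with/without NADPH ×100. Values are the mean ± SD of four independent experiments.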

[7] = biological target: T2, 17-beta-hydroxysteroid dehydrogenase type 3 (Homo sapiens); assay: Inhibition of 17beta-HSD3 (unknown origin) expressed in human LNCAP cells assessed as reduction in [14C]-testosterone formation from [14C]-4-androstene-3,17-dione at 0.5 uM measured after 1 hr relative to control; type: cell-based; outline: as §2
[8] = biological target: T2, 17-beta-hydroxysteroid dehydrogenase type 3 (Homo sapiens); assay: Inhibition of 17beta-HSD3 (unknown origin) expressed in human LNCAP cells assessed as reduction in [14C]-testosterone formation from [14C]-4-androstene-3,17-dione at 1 uM measured after 1 hr relative to control; type: cell-based; outline: as §2
PC-3 [9] = assay: Antiproliferative activity against AR-deficient human PC3 cells assessed as reduction in cell proliferation at 0.1 uM measured after 3 days by MTS assay relative to control; type: functional; design: scale not given: the % may be the effect or the level left; outline: as §3
LAPC4 [10] = assay: Antiproliferative activity against human LAPC4 cells expressing androgen receptor assessed as inhibition of cell proliferation at 0.5 uM supplemented with fresh medium containing compounds every 3 days for 7 days by MTS assay relative to control; type: functional; outline: as §1
PC-3 [11] = assay: Antiproliferative activity against AR-deficient human PC3 cells assessed as reduction in cell proliferation at 1 uM measured after 3 days by MTS assay relative to control; type: functional; design: scale not given: the % may be the effect or the level left; outline: as §3
[12] = Plasma concentration in mouse at 25 mg/kg, sc administered as single dose measured after 3 hrs by LC-MS/MS analysis; type: ADME, organism-based
Outline: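 Female mice were fasted 8 h, then given a single 25 mg/kg subcutaneous dose in 0.1 mL of 0.4% aqueous methylcellulose with 8% DMSO. At 3 h, blood was taken by cardiac puncture into K-EDTA tubes (3 mice per group). Plasma was extracted and analysed by LC-MS/MS against a plasma calibration curve.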

LAPC4 [13] = assay: Antiproliferative activity against human LAPC4 cells expressing androgen receptor assessed as inhibition of cell proliferation supplemented with fresh medium containing compounds every 3 days for 7 days by MTS assay; type: functional, cell-based; outline: as §1
[14] = biological target: T3, 17-beta-hydroxysteroid dehydrogenase type 3 (Rattus norvegicus, UniProt O54939); assay: Inhibition of 17beta-HSD3 in Sprague-Dawley rat testes microsomal fraction assessed as reduction in [14C]-testosterone formation from [14C]-4-androstene-3,17-dione measured after 2 hrs; design: species or system Testis
T3 sequence (O54939 whole entry): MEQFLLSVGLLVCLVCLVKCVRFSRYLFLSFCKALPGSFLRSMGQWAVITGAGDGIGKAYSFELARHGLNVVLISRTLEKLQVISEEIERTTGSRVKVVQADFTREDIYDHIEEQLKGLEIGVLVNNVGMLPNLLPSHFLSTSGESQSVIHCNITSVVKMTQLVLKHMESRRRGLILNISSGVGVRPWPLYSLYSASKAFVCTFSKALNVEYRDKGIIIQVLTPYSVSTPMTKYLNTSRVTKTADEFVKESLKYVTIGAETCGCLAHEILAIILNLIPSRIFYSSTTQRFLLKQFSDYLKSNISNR
Outline: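 The enzyme source was a microsomal fraction from Sprague-Dawley rat testes, prepared by homogenization in phosphate/sucrose/EDTA buffer (pH 7.5) and centrifugation at 100,000 g. The assay ran 2 h at 37 °C in 50 mM sodium phosphate (pH 7.4, 20% glycerol, 1 mM EDTA) with NADPH cofactor and [14C]-4-androstenedione. [14C]-T formation was measured at six inhibitor concentrations in triplicate, and IC50 was fitted from the curves.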

T47D [15] = assay: Antiproliferative activity against human T47D cells assessed as reduction in cell proliferation at 1 to 5 uM; type: functional, cell-based
T47D [16] = assay: Estrogenic activity in human T47D cells assessed as stimulation of cell proliferation at 1 to 5 uM; type: ADME, cell-based
LAPC4 [17] = assay: Antiproliferative activity against human LAPC4 cells expressing androgen receptor assessed as inhibition of cell proliferation at 1 uM measured after 3 days by MTS assay relative to control; type: functional; details: LAPC4, 72 h
LAPC4 [18] = assay: Antiproliferative activity against human LAPC4 cells expressing androgen receptor assessed as inhibition of cell proliferation at 0.5 uM measured after 3 days by MTS assay relative to control; type: functional; details: LAPC4, 72 h
LAPC4 [19] = assay: Antiproliferative activity against human LAPC4 cells expressing androgen receptor assessed as inhibition of cell proliferation at 0.1 uM measured after 3 days by MTS assay relative to control; type: functional; details: LAPC4, 72 h

Row | SMILES | inhibition (INH) (LAPC4 [1]) [%] | IC50 [2] [nM] | inhibition [3] [%] | Activity (PC-3 [4]) [%] | inhibition (INH) (LAPC4 [5]) [%] | Stability [6] | inhibition [7] [%] | inhibition [8] [%] | Activity (PC-3 [9]) [%] | inhibition (INH) (LAPC4 [10]) [%] | Activity (PC-3 [11]) [%] | concentration at 3 h [12] [ng/mL] | inhibition (LAPC4 [13]) | IC50 [14] [nM] | Activity (T47D [15]) | Activity (T47D [16]) | inhibition at 1 µM (LAPC4 [17]) [%] | inhibition at 0.5 µM (LAPC4 [18]) [%] | inhibition at 0.1 µM (LAPC4 [19]) [%]
1 | CC1CN(S(=O)(=O)c2ccccc2C(F)(F)F)C(C)CN1C[C@@]1(O)CC[C@@]2(C)[C@@H](CC[C@@H]3[C@@H]2CC[C@]2(C)C(=O)CC[C@@H]32)C1 (stereo not given in full) | 4 | 90 | 60 | 6 | 67 | Unstable | 96 | 100 | 9 | 52 | 11 | 27.7 | Dose-dependent effect | 80 | – | – | – | – | –
2 | CC1CN(S(=O)(=O)c2ccccc2C(F)(F)F)C(C)CN1Cc1cc2c(cc1O)CC[C@@H]1[C@@H]2CC[C@]2(C)C(=O)CC[C@@H]12 (stereo not given in full) | 0 | 170 | 50 | 5 | 6 | – | 76 | 84 | 4 | 7 | 7 | 89.3 | – | 120 | inactive | Non-Toxic | – | – | –
3 | C#C[C@]1(O)CC[C@H]2[C@@H]3CCc4cc(OC)c(N5CCN(C(=O)[C@@H]6CCCN6C(=O)c6ccc7ccccc7n6)CC5)cc4[C@H]3CC[C@@]21C | – | – | – | 20 | – | – | – | – | 3 | – | 39 | – | – | – | – | – | 69 | 62 | 19
4 | CC1CN(S(=O)(=O)c2ccccc2C(F)(F)F)C(C)CN1CCc1ccc2c(c1)CC[C@@H]1[C@@H]2CC[C@]2(C)C(=O)CC[C@@H]12 (stereo not given in full) | 48 | 130 | 38 | 5 | 79 | – | 60 | 70 | 1 | 80 | 1 | 51.6 | Dose-dependent effect | 100 | inactive | Non-Toxic | – | – | –
5 | CC1CN(S(=O)(=O)c2ccccc2C(F)(F)F)C(C)CN1CC(O)c1ccc2c(c1)CC[C@@H]1[C@@H]2CC[C@]2(C)C(=O)CC[C@@H]12 (single isomer, unassigned; diastereomer B) | -3 | 20 | – | 6 | 44 | – | – | – | 8 | 32 | 5 | 48.7 | – | 60 | – | – | – | – | –
6 | CC1CN(S(=O)(=O)c2ccccc2C(F)(F)F)C(C)CN1C(=O)c1ccc2c(c1)CC[C@@H]1[C@@H]2CC[C@]2(C)C(=O)CC[C@@H]12 (stereo not given in full) | 40 | 100 | 45 | 0 | 63 | Stable | 78 | 90 | 7 | 54 | 6 | 108 | Dose-dependent effect | 110 | – | – | – | – | –
7 | CC1CN(S(=O)(=O)c2ccccc2C(F)(F)F)C(C)CN1C[C@@]1(O)CC[C@@]2(C)[C@@H](CC[C@@H]3[C@@H]2CC[C@]2(C)/C(=N/O)CC[C@@H]32)C1 (stereo not given in full) | -8 | 220 | 40 | 6 | 56 | Stable | 80 | 90 | 10 | 41 | 4 | 94.7 | Dose-dependent effect | – | – | – | – | – | –
